Assay results taken from ChEMBL document CHEMBL4138310 (J Med Chem, 2018).

Tests used:
[1] = tested on: Human immunodeficiency virus 1; assay: Ratio of EC50 for wild-type HIV1 pNL4-3 infected in human MT4 in presence of 50% of human serum to EC50 for wild-type HIV-1 pNL4-3 infected in human MT4 in absence of human serum; format: functional
Method in brief: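 Serum binding effect calculated as the pNL4-3 EC50 in 50% human serum divided by the EC50 in 0% serum, using MT-4 cytopathic-effect MTT assays run for 5 days at 37 °C.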

[2] = Ratio of EC50 for DRV-resistant protease V32I/L33F/I54M/I84V mutant in HIV1 transfected in 293T cells to EC50 for wild-type HIV-1 pNL4-3 infected in CMVdeltaR8.91 transfected 293T cells; format: functional, Human immunodeficiency virus 1
[3] = target: Protease (Human immunodeficiency virus 1) (UniProt Q9YQ12); assay: Inhibition of recombinant HIV1 protease at 1 nM using H-Lys-Ala-Arg-Val-Tyr-Phe(p-NO2)-Glu-Ala-Nle-NH2 as substrate preincubated for 5 mins followed by substrate addition measured after 3 hrs by fluorescence-based assay
Method in brief: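 Recombinant HIV-1 protease (40 ng/mL stock in pH 5.0 acetate/EDTA/NaCl/2-mercaptoethanol/NP-40/glycerol) mixed with inhibitor (10 nM solution in DMSO) in 200 mM MES-NaOH pH 5.5 with 2 mM DTT, 2 mM EDTA and 1 M NaCl. Preincubated 5 min at 37 °C, then 1.0 mM substrate solution added and incubated 3 h at 37 °C. Stopped with 1 N HCl. The Lys-Ala-Arg-Val-Tyr-OH product was quantified by RP-HPLC with fluorescence (Ex 275, Em 305 nm). Single determination.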

[4] = Cytotoxicity against human MT4 cells after 5 days by MTT assay; format: cell-based; details: read-out: TD50
Method in brief: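 Uninfected MT-4 cells given compound at several concentrations in 1% DMSO solution with 10% FBS. Incubated 5 days at 37 °C in CO2, in triplicate. Viability read by MTT optical density, with TD50 taken as the cytotoxic measure.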

[5] = Ratio of EC50 for DRV-resistant protease V32I/L33F/I54M/V82I mutant in HIV1 transfected in 293T cells to EC50 for wild-type HIV-1 pNL4-3 infected in CMVdeltaR8.91 transfected 293T cells; format: functional, Human immunodeficiency virus 1
Method in brief: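 Ratio of IC50 values from the 293T luciferase reporter lentiviral vector assay. Numerator is vector carrying DRV-resistant protease (V32I/L33F/I54M/I84V or V32I/L33F/I54M/V82I), denominator is wild-type pNL4-3-based vector.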

[6] = tested on: Human immunodeficiency virus 1; assay: Antiviral activity against wild-type HIV1 pNL4-3 infected in human MT4 cells assessed as inhibition of virus-induced cytopathic effect after 5 days in presence of 50 % of human serum by MTT assay; format: functional, organism-based; details: Human immunodeficiency virus 1, pNL4-3, MT4, 120 h
Method in brief: (§1)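 MT-4 cells inoculated with HIV-1 pNL4-3, then given an equal volume of compound at several concentrations in 1% DMSO solution with 10% FBS. Incubated 5 days at 37 °C in CO2, in triplicate. MTT read by optical density, percent reduction of cytopathic effect calculated, and EC50 fitted to the median-effect equation. Values averaged over n = 3; the 50% human serum condition was run alongside.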

[7] = Ratio of EC50 for inhibition of protease L10F/V32I/M46I/I47V/Q58E/I84V mutant in HIV1 A17 infected in human MT4 cells to EC50 for wild-type HIV-1 pNL4-3 infected in human MT4 cells; format: functional, Human immunodeficiency virus 1
Method in brief: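 Ratio of EC50 values from MT-4 cytopathic-effect MTT assays (5 days, 37 °C, triplicate, median-effect fit). Numerator is LPV-resistant strain A1711, denominator is wild-type HIV-1 pNL4-3.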

[8] = tested on: Human immunodeficiency virus 1; assay: Antiviral activity against wild-type HIV1 pNL4-3 infected in human MT4 cells assessed as inhibition of virus-induced cytopathic effect after 5 days in absence of human serum by MTT assay; format: functional, organism-based; details: Human immunodeficiency virus 1, pNL4-3, MT4, 120 h; method in brief: as §1
[9] = tested on: Human immunodeficiency virus 1; assay: Antiviral activity against wild-type HIV1 pNL4-3 infected in CMVdeltaR8.91 transfected 293T cells after 48 hrs by lentiviral vector-based luciferase reporter gene assay; format: functional, organism-based; details: Human immunodeficiency virus 1, pNL4-3, HEK-293T
Method in brief: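 pNL4-3-based luciferase reporter lentiviral vector made by transfecting 293T cells with pCMV-ΔR8.91 (wild-type or V32I/L33F/I54M/V82I or V32I/L33F/I54M/I84V protease) plus luciferase transfer and envelope plasmids, with or without inhibitor. After 48 h, fresh 293T cells infected with vector. IC50 for suppression of luciferase transduction taken from dose-response curve.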

For `COc1cccc2cc(C(=O)N[C@H](C(=O)N[C@@H](Cc3ccccc3)[C@H](O)C(=O)N3CSC(C)(C)[C@H]3C(=O)NCc3c(C)cccc3C)[C@H]3CCOC3)oc12`, the “Ratio EC50” value [1] was >27, the “Ratio EC50” value [2] was 0.7 and the inhibition [3] was 97%. The CC50 at 120 h [4] was 11 µM, the “Ratio EC50” value [5] was 0.2 and the EC50 [6] was 0.08 µM. The “Ratio EC50” value [7] was >8, the EC50 [8] was < 0.003 µM and the EC50 [9] was 0.00171 µM.
